In brackets after ≈: the same amount, converted by molar mass. Several values for one entry are separate records, joined by “and”; a condition that tells them apart may be missing. Equal values may be shown once.

Series [1] deals with Aedes aegypti. Nature of the series: Larvicidal activity against Aedes aegypti L4 stage larvae assessed as induction of larval mortality incubated for 48 hrs. The following applies: for LC50: Aedes aegypti, 48 h. The series is classed as functional. Put shortly:
(§1)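 Adapted WHO larval test. Compound solubilized with Tween 80 co-solvent in distilled water as stock, then diluted. Fourth-instar A. aegypti larvae, 20 per beaker, in 20 mL test solution; four replicates per concentration, plus a compound-free negative control. Mortality scored after 48 h at 28 ± 2 °C, 70 ± 10 relative humidity (dead = no response to stimulus or failure to surface). LC50 from probit analysis.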

Series [2] is described as follows: Cytotoxicity against BALB/c mouse splenocytes assessed as reduction in cell viability incubated for 24 hrs by beta-radiation counting based [3H]-thymidine incorporation assay. Also noted: species or system Splenocyte. Put shortly: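 BALB/c mouse splenocytes seeded at 6 × 10^5 cells/well in RPMI-1640 with 10% FBS and gentamycin; compound added in DMSO at six concentrations (1, 5, 10, 25, 50, 100) in triplicate; 24 h at 37 °C, 5% CO2; then 3H-thymidine pulse and beta counting. Viability as % incorporation versus solvent-only cells; saponin positive control; highest non-toxic concentration estimated.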
(Incorporation of labelled thymidine or its analogues reports DNA synthesis.)

The nature of series [3]: Lipophilicity log P of the compound. Conditions: octanol/water. It is filed as physicochemical. Put shortly: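 Calculated rather than measured, alongside the B3LYP/6-311++G(d,p) dipole moment.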
For a further series, the target named is T1, Sterol carrier protein 2 (Aedes aegypti, UniProt Q86PR3).
T1 sequence (Q86PR3 whole entry): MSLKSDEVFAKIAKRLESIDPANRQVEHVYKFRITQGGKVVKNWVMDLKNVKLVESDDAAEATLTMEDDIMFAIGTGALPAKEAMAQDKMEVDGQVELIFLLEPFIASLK
As to the kind of experiment: (§2) Inhibition of NBD-cholesterol binding to recombinant Aedes aegypti SCP-2 protein by fluorescence based assay. Put shortly: (§3)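 Competition assay with purified recombinant AeSCP-2, NBD-cholesterol and compound at increasing concentrations, read as fluorescence intensity. Separate NBD-cholesterol plus compound wells served as background where the compound interfered with fluorescence. Net signal is NBD-cholesterol/SCP-2/compound fluorescence minus that background, plotted as dose-response.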

The target in series [4] is T2, Sterol carrier protein 2 (Aedes aegypti) (UniProt Q86PR3).
T2 sequence (whole entry): T1 sequence (Q86PR3 whole entry)
The description is as §2. Put shortly:
as §3

The subject of series [5] is Aedes aegypti. As to the kind of experiment: Larvicidal activity against Aedes aegypti. The series is classed as functional. Put shortly:
as §1

A word on the LC50: it is the concentration that kills 50% of the test population. As a reminder, the logP is the decadic logarithm of the partition coefficient of the neutral form, usually between octanol and water. Read a high logP as a more lipophilic compound. Consider `NC(=S)N/N=C/c1ccc(F)cc1`, for which, in the series with Aedes aegypti [1], the “log(1/LC50)” value was determined as 3.507; the LC50 was 61.3 µg/mL and 311 µM. The MNTC at 24 h in series [2] worked out at 25.4 µM. Further, in series [3], the logP was 2.18.
As a reminder, the EC50 is the concentration needed to bring the measured effect to its halfway point. In the case of `NC(=S)N/N=C/c1ccc(O)cc1`, the MNTC at 24 h in series [2] was 5.12 µM. In addition, the EC50 on Sterol carrier protein 2 came to 5 µM. The inhibition result in series [4] is “Dose-dependent effect”.
For `COc1ccc(OC/C=N/NC(N)=S)cc1`, in the series with Aedes aegypti [1], the “log(1/LC50)” value is on record as 3.298; the LC50 was 120 µg/mL and 503 µM. In addition, in series [2], the MNTC at 24 h was 20.9 µM. Also, the EC50 at Sterol carrier protein 2 came out at 0.6 µM. For the same molecule, the inhibition entry in series [4] was “Dose-dependent effect”. In series [3], this molecule displayed a logP of 2.09.
For the molecule `CC(C)CNC(=O)/C=C/C=C/CCCCCC/C=C/c1ccc2c(c1)OCO2` [GUINEENSINE], the LC50 in the series on Aedes aegypti [5] stood at 0.89 µg/mL (≈ 2.32 µM).
Take `NC(=S)N/N=C/COc1ccc(Br)cc1`: in the series on Aedes aegypti [1], the “log(1/LC50)” value amounted to 4.036; the LC50 was 26.5 µg/mL and 92 µM. In addition, the MNTC at 24 h in series [2] was > 347 µM. For the same molecule, in series [3], the lipophilicity (logP) came out at 2.9.
With `CC(C)CNC(=O)/C=C/C=C/CC/C=C/c1ccc2c(c1)OCO2` [RETROFRACTAMIDE A], the median lethal concentration (LC50) with Aedes aegypti [5] came to 0.04 µg/mL (≈ 0.122 µM).
For the molecule `N/C(S)=N/N=C/c1ccc(Cl)c(Cl)c1`, in the series on Aedes aegypti [1], the “log(1/LC50)” value is 4.157; the LC50 was 17.3 µg/mL and 69.7 µM. Besides, the MNTC at 24 h in series [2] stood at 20.2 µM. This molecule came in with a logP in series [3] of 3.27.
Turning to `NC(=S)N/N=C/c1ccc(Br)cc1`, in the series on Aedes aegypti [1], the “log(1/LC50)” value was found to be 3.91; the LC50 was 31.7 µg/mL and 123 µM. The MNTC at 24 h in series [2] is < 3.87 µM. This molecule also displayed a logP in series [3] of 2.87.
Turning to `NC(=S)N/N=C/c1cccc(/C=N/NC(N)=S)c1`, the median lethal concentration (LC50) with Aedes aegypti [1] was > 200 µg/mL.
`NC(=O)N/N=C/c1ccc(F)cc1`: in the series on Aedes aegypti [1], the median lethal concentration (LC50) is > 200 µg/mL and > 1.1 mM. In series [2], the MNTC at 24 h was > 55.1 µM.
For `NC(=S)N/N=C/COc1ccc(Cl)c(Cl)c1`, in the series with Aedes aegypti [1], the “log(1/LC50)” value is on record as 4.68; the LC50 is 5.8 µg/mL and 20.9 µM. In series [2], the MNTC at 24 h was found to be 89.8 µM. Besides, in series [3], the logP came out at 3.3.
As to `CCCCC/C=C/C=C/C(=O)NCC(C)C` [PELLITORIN], in the series on Aedes aegypti [5], the LC50 amounted to 0.92 µg/mL (≈ 4.12 µM).
Regarding `NC(=S)N/N=C/COc1ccc(Cl)cc1`, in the series on Aedes aegypti [1], the “log(1/LC50)” value was 4.046; the LC50 was 21.9 µg/mL and 89.9 µM. Further, the MNTC at 24 h in series [2] amounted to 103 µM. Besides, in series [3], the logP came to 2.65.
Regarding `NC(=S)N/N=C/COc1cccc(Cl)c1`, in the series on Aedes aegypti [1], the “log(1/LC50)” value came out at 3.542; the LC50 was 70 µg/mL and 287 µM. For the same molecule, in series [2], the MNTC at 24 h came to 103 µM. For the same molecule, the logP in series [3] stood at 2.65.
For the molecule `NC(=S)N/N=C/COc1ccccc1`, in the series with Aedes aegypti [1], the “log(1/LC50)” value was found to be 3.268; the LC50 is 113 µg/mL and 538 µM. Also, the MNTC at 24 h in series [2] came out at 119 µM. Moreover, the logP in series [3] was 2.01.
With `NC(=O)N/N=C/c1ccc(Cl)c(Cl)c1`, the LC50 in the series with Aedes aegypti [1] is > 200 µg/mL and > 862 µM. Moreover, the MNTC at 24 h in series [2] was > 431 µM.
Turning to `NC(=S)N/N=C/COc1cccc(Cl)c1Cl`, in the series with Aedes aegypti [1], the “log(1/LC50)” value was found to be 4.154; the 50% lethal concentration (LC50) is 19.5 µg/mL and 70.1 µM. In addition, the MNTC at 24 h in series [2] is 17.9 µM. Moreover, in series [3], the logP is 3.3.
As for `NC(=S)N/N=C/c1ccc(Cl)cc1`, in the series on Aedes aegypti [1], the “log(1/LC50)” value came out at 3.873; the LC50 was 28.8 µg/mL and 135 µM. Moreover, the MNTC at 24 h in series [2] is 23.3 µM. For the same molecule, the logP in series [3] was found to be 2.63.
As to `CC(C)CNC(=O)/C=C/C=C/CCCC/C=C/c1ccc2c(c1)OCO2` [RETROFRACTAMIDE B], the LC50 with Aedes aegypti [5] came to 0.1 µg/mL (≈ 0.281 µM).
For `NC(=S)N/N=C/C=C/c1ccccc1`, in the series with Aedes aegypti [1], the “log(1/LC50)” value was 3.86; the LC50 was 28.4 µg/mL and 138 µM. In addition, the MNTC at 24 h in series [2] was < 4.87 µM.
In the case of `C/C(=N\NC(N)=S)C(C)Oc1ccc(Cl)c(Cl)c1` (stereo not drawn), in the series on Aedes aegypti [1], the median lethal concentration (LC50) turned out to be 3.95 µM. In series [3], this molecule had a log partition coefficient (logP) of 4.87.

These data come from ChEMBL document CHEMBL3588801, “Thiosemicarbazones as Aedes aegypti larvicidal” (Eur J Med Chem, 2015).
